Calls of active or inactive are those of the source. The calls are words filed in the database; no cut-off is given here.
Legend:
Assay type in all cases: protein-complex assay
[1] = target: T1, MexXY/OprM (Pseudomonas aeruginosa (strain ATCC 15692 / DSM 22644 / CIP 104116 / JCM14847 / LMG 12228 / 1C / PRS 101 / PAO1)) (UniProt Q51487+Q9ZNG9+Q9ZNG8); assay: Inhibition of MexXY/OPRM in Pseudomonas aeruginosa K767 assessed as reduction in bacterial resistance to tobramycin by measuring tobramycin MIC at 80 ug/ml incubated for 24 to 48 hrs by broth microdilution method (reference value: 0.25 ug/ml)
Method in brief: (§1)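 Broth microdilution per CLSI, with P. aeruginosa ATCC 27853 as reference strain, in 2-fold dilution series. Plates were incubated at 37°C and read for visible growth at 24 and 48 h. Berberine stock was in 50% DMSO/50% methanol, with final DMSO kept near 1%. Berberine was tested at 10–320 µg/ml, alone or at a fixed level with serial tobramycin.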

[2] = target: T1, MexXY/OprM (Pseudomonas aeruginosa (strain ATCC 15692 / DSM 22644 / CIP 104116 / JCM14847 / LMG 12228 / 1C / PRS 101 / PAO1)); assay: Inhibition of MexXY/OPRM in Pseudomonas aeruginosa C6 assessed as reduction in bacterial resistance to tobramycin by measuring tobramycin MIC at 80 ug/ml incubated for 24 to 48 hrs by broth microdilution method (reference value: 2 ug/ml)
[3] = target: T1, MexXY/OprM (Pseudomonas aeruginosa (strain ATCC 15692 / DSM 22644 / CIP 104116 / JCM14847 / LMG 12228 / 1C / PRS 101 / PAO1)); assay: Inhibition of MexXY/OPRM in Pseudomonas aeruginosa C86 assessed as reduction in bacterial resistance to tobramycin by measuring tobramycin MIC at 80 ug/ml incubated for 24 to 48 hrs by broth microdilution method (reference value: 128 ug/ml); method in brief: as §1
[4] = target: T1, MexXY/OprM (Pseudomonas aeruginosa (strain ATCC 15692 / DSM 22644 / CIP 104116 / JCM14847 / LMG 12228 / 1C / PRS 101 / PAO1)); assay: Inhibition of MexXY/OPRM in Pseudomonas aeruginosa C89 assessed as reduction in bacterial resistance to tobramycin by measuring tobramycin MIC at 80 ug/ml incubated for 24 to 48 hrs by broth microdilution method (reference value: >128 ug/ml); method in brief: as §1
[5] = target: T1, MexXY/OprM (Pseudomonas aeruginosa (strain ATCC 15692 / DSM 22644 / CIP 104116 / JCM14847 / LMG 12228 / 1C / PRS 101 / PAO1)); assay: Inhibition of MexXY/OPRM in Pseudomonas aeruginosa C98 assessed as reduction in bacterial resistance to tobramycin by measuring tobramycin MIC at 80 ug/ml incubated for 24 to 48 hrs by broth microdilution method (reference value: 64 ug/ml); method in brief: as §1
[6] = target: T1, MexXY/OprM (Pseudomonas aeruginosa (strain ATCC 15692 / DSM 22644 / CIP 104116 / JCM14847 / LMG 12228 / 1C / PRS 101 / PAO1)); assay: Inhibition of MexXY/OPRM in Pseudomonas aeruginosa C103 assessed as reduction in bacterial resistance to tobramycin by measuring tobramycin MIC at 80 ug/ml incubated for 24 to 48 hrs by broth microdilution method (reference value: 4 ug/ml)
[7] = target: T1, MexXY/OprM (Pseudomonas aeruginosa (strain ATCC 15692 / DSM 22644 / CIP 104116 / JCM14847 / LMG 12228 / 1C / PRS 101 / PAO1)); assay: Inhibition of MexXY/OPRM in Pseudomonas aeruginosa AR61 assessed as reduction in bacterial resistance to tobramycin by measuring tobramycin MIC at 80 ug/ml incubated for 24 to 48 hrs by broth microdilution method (reference value: 0.125 ug/ml)
[8] = target: T1, MexXY/OprM (Pseudomonas aeruginosa (strain ATCC 15692 / DSM 22644 / CIP 104116 / JCM14847 / LMG 12228 / 1C / PRS 101 / PAO1)); assay: Inhibition of MexXY/OPRM in Pseudomonas aeruginosa K767 assessed as bacterial growth up to 320 ug/ml incubated for 24 to 48 hrs by broth microdilution method; method in brief: as §1
[9] = target: T1, MexXY/OprM (Pseudomonas aeruginosa (strain ATCC 15692 / DSM 22644 / CIP 104116 / JCM14847 / LMG 12228 / 1C / PRS 101 / PAO1)); assay: Inhibition of MexXY/OPRM in Pseudomonas aeruginosa C6 assessed as bacterial growth up to 320 ug/ml incubated for 24 to 48 hrs by broth microdilution method
Method in brief: (§2)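 Broth microdilution following CLSI guidelines, with P. aeruginosa ATCC 27853 as reference strain. Berberine was tested at 2-fold concentrations from 10 to 320 µg/ml, dissolved in 50% DMSO/50% methanol, with the top concentration set to keep final DMSO close to 1%. Plates were incubated at 37°C and read for visible growth at 24 and 48 h.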

[10] = target: T1, MexXY/OprM (Pseudomonas aeruginosa (strain ATCC 15692 / DSM 22644 / CIP 104116 / JCM14847 / LMG 12228 / 1C / PRS 101 / PAO1)); assay: Inhibition of MexXY/OPRM in Pseudomonas aeruginosa C9 assessed as bacterial growth up to 320 ug/ml incubated for 24 to 48 hrs by broth microdilution method; method in brief: as §1
[11] = target: T1, MexXY/OprM (Pseudomonas aeruginosa (strain ATCC 15692 / DSM 22644 / CIP 104116 / JCM14847 / LMG 12228 / 1C / PRS 101 / PAO1)); assay: Inhibition of MexXY/OPRM in Pseudomonas aeruginosa C30 assessed as bacterial growth up to 320 ug/ml incubated for 24 to 48 hrs by broth microdilution method; method in brief: as §2
[12] = target: T1, MexXY/OprM (Pseudomonas aeruginosa (strain ATCC 15692 / DSM 22644 / CIP 104116 / JCM14847 / LMG 12228 / 1C / PRS 101 / PAO1)); assay: Inhibition of MexXY/OPRM in Pseudomonas aeruginosa C31 assessed as bacterial growth up to 320 ug/ml incubated for 24 to 48 hrs by broth microdilution method; method in brief: as §2
[13] = target: T1, MexXY/OprM (Pseudomonas aeruginosa (strain ATCC 15692 / DSM 22644 / CIP 104116 / JCM14847 / LMG 12228 / 1C / PRS 101 / PAO1)); assay: Inhibition of MexXY/OPRM in Pseudomonas aeruginosa C52 assessed as bacterial growth up to 320 ug/ml incubated for 24 to 48 hrs by broth microdilution method; method in brief: as §2
[14] = target: T1, MexXY/OprM (Pseudomonas aeruginosa (strain ATCC 15692 / DSM 22644 / CIP 104116 / JCM14847 / LMG 12228 / 1C / PRS 101 / PAO1)); assay: Inhibition of MexXY/OPRM in Pseudomonas aeruginosa C61 assessed as bacterial growth up to 320 ug/ml incubated for 24 to 48 hrs by broth microdilution method; method in brief: as §2
[15] = target: T1, MexXY/OprM (Pseudomonas aeruginosa (strain ATCC 15692 / DSM 22644 / CIP 104116 / JCM14847 / LMG 12228 / 1C / PRS 101 / PAO1)); assay: Inhibition of MexXY/OPRM in Pseudomonas aeruginosa C76 assessed as bacterial growth up to 320 ug/ml incubated for 24 to 48 hrs by broth microdilution method; method in brief: as §2
[16] = target: T1, MexXY/OprM (Pseudomonas aeruginosa (strain ATCC 15692 / DSM 22644 / CIP 104116 / JCM14847 / LMG 12228 / 1C / PRS 101 / PAO1)); assay: Inhibition of MexXY/OPRM in Pseudomonas aeruginosa C84 assessed as bacterial growth up to 320 ug/ml incubated for 24 to 48 hrs by broth microdilution method; method in brief: as §1
[17] = target: T1, MexXY/OprM (Pseudomonas aeruginosa (strain ATCC 15692 / DSM 22644 / CIP 104116 / JCM14847 / LMG 12228 / 1C / PRS 101 / PAO1)); assay: Inhibition of MexXY/OPRM in Pseudomonas aeruginosa C95 assessed as bacterial growth up to 320 ug/ml incubated for 24 to 48 hrs by broth microdilution method; method in brief: as §1
[18] = target: T1, MexXY/OprM (Pseudomonas aeruginosa (strain ATCC 15692 / DSM 22644 / CIP 104116 / JCM14847 / LMG 12228 / 1C / PRS 101 / PAO1)); assay: Inhibition of MexXY/OPRM in Pseudomonas aeruginosa C104 assessed as bacterial growth up to 320 ug/ml incubated for 24 to 48 hrs by broth microdilution method; method in brief: as §2
[19] = target: T1, MexXY/OprM (Pseudomonas aeruginosa (strain ATCC 15692 / DSM 22644 / CIP 104116 / JCM14847 / LMG 12228 / 1C / PRS 101 / PAO1)); assay: Inhibition of MexXY/OPRM in Pseudomonas aeruginosa AR51 assessed as bacterial growth up to 320 ug/ml incubated for 24 to 48 hrs by broth microdilution method; method in brief: as §2
[20] = target: T1, MexXY/OprM (Pseudomonas aeruginosa (strain ATCC 15692 / DSM 22644 / CIP 104116 / JCM14847 / LMG 12228 / 1C / PRS 101 / PAO1)); assay: Inhibition of MexXY/OPRM in Pseudomonas aeruginosa C67 assessed as bacterial growth up to 320 ug/ml incubated for 24 to 48 hrs by broth microdilution method; method in brief: as §2
[21] = target: T1, MexXY/OprM (Pseudomonas aeruginosa (strain ATCC 15692 / DSM 22644 / CIP 104116 / JCM14847 / LMG 12228 / 1C / PRS 101 / PAO1)); assay: Inhibition of MexXY/OPRM in Pseudomonas aeruginosa C84 assessed as reduction in bacterial resistance to tobramycin by measuring fold reduction in tobramycin MIC at 80 ug/ml incubated for 24 to 48 hrs by broth microdilution method
Method in brief: (§3)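 Tobramycin MIC by CLSI broth microdilution at 37°C, read at 24 and 48 h, with and without a fixed berberine concentration selected from checkerboard assays. Berberine stock was in 50% DMSO/50% methanol, final DMSO about 1%. A 2-fold decrease in tobramycin MIC was scored as synergy.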

[22] = target: T1, MexXY/OprM (Pseudomonas aeruginosa (strain ATCC 15692 / DSM 22644 / CIP 104116 / JCM14847 / LMG 12228 / 1C / PRS 101 / PAO1)); assay: Inhibition of MexXY/OPRM in Pseudomonas aeruginosa C93 assessed as reduction in bacterial resistance to tobramycin by measuring fold reduction in tobramycin MIC at 80 ug/ml incubated for 24 to 48 hrs by broth microdilution method; method in brief: as §3
[23] = target: T1, MexXY/OprM (Pseudomonas aeruginosa (strain ATCC 15692 / DSM 22644 / CIP 104116 / JCM14847 / LMG 12228 / 1C / PRS 101 / PAO1)); assay: Inhibition of MexXY/OPRM in Pseudomonas aeruginosa C95 assessed as reduction in bacterial resistance to tobramycin by measuring fold reduction in tobramycin MIC at 80 ug/ml incubated for 24 to 48 hrs by broth microdilution method; method in brief: as §3
[24] = target: T1, MexXY/OprM (Pseudomonas aeruginosa (strain ATCC 15692 / DSM 22644 / CIP 104116 / JCM14847 / LMG 12228 / 1C / PRS 101 / PAO1)); assay: Inhibition of MexXY/OPRM in Pseudomonas aeruginosa AR48 assessed as reduction in bacterial resistance to tobramycin by measuring fold reduction in tobramycin MIC at 80 ug/ml incubated for 24 to 48 hrs by broth microdilution method

COc1ccc2cc3[n+](cc2c1OC)CCc1cc2c(cc1-3)OCO2 [BERBERINE]
MIC [1]: 0.125 µg/mL
MIC [2]: 0.5 µg/mL
MIC [3]: 16 µg/mL
MIC [4]: 64 µg/mL
MIC [5]: 32 µg/mL
MIC [6]: 4 µg/mL
MIC [7]: 0.125 µg/mL
inhibition [8]: inactive
inhibition [9]: inactive
inhibition [10]: inactive
inhibition [11]: inactive
inhibition [12]: inactive
inhibition [13]: inactive
inhibition [14]: inactive
inhibition [15]: inactive
inhibition [16]: inactive
inhibition [17]: inactive
inhibition [18]: inactive
inhibition [19]: inactive
inhibition [20]: inactive
fold change (FC) [21]: > 2
fold change (FC) [22]: > 2
fold change (FC) [23]: > 2
fold change (FC) [24]: > 2
